We go through 5 compounds from ChEMBL document CHEMBL1165987, “Cyclic tripeptides from the halotolerant fungus Aspergillus sclerotiorum PT06-1” (2010).

One test has as its system Staphylococcus aureus. The test is described as follows: Antimicrobial activity against Staphylococcus aureus after 24 hrs by agar dilution method. The test is classed as functional, organism-based. Summed up:
(§1)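 Each organism was tested separately by agar dilution. The MIC was recorded as the read-out and given in µM.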

Another test concerns Candida albicans. The test is described as follows: Antimicrobial activity against Candida albicans after 24 hrs by agar dilution method. The test is classed as functional. Summed up: as §1
For the next test, the system named is A549. The test is described as follows: Cytotoxicity against human A549 cells after 24 hrs by SRB method. The test is classed as functional, cell-based.
The subject of the next test is HL-60. The test is described as follows: Cytotoxicity against human HL60 cells after 72 hrs by MTT assay. The test is classed as functional, cell-based.
The test system of another test is Escherichia coli. The test is described as follows: Antimicrobial activity against Escherichia coli after 24 hrs by agar dilution method. The test is classed as functional, organism-based. In a few lines:
as §1

Structures are written as SMILES. Converted amounts (≈) assume the structure as drawn. The source made the active and inactive calls. The rule behind the calls is not given here.

Turning to `C/C=C/C=C/C=C/C(=O)N[C@H]1CCCNC(=O)[C@H](C)NC(=O)[C@H](C(C)C)N(C)C1=O`, the MIC result in the test on Staphylococcus aureus and in the test on Escherichia coli was “inactive” throughout. In addition, the MIC against Candida albicans worked out at 30 µM (≈ 12.6 µg/mL). Besides, the inhibition entry in the test with A549 and in the test with HL-60 was “inactive” in each case.

As to `C/C=C/C=C/C=C/C(=O)N[C@H]1CCCNC(=O)[C@H](C)N(C)C(=O)[C@H](C(C)C)NC1=O` [SCLEROTIOTIDE A], the MIC entry in the test on Staphylococcus aureus and with Escherichia coli was “inactive” in each case. Further, the MIC with Candida albicans stood at 7.5 µM (≈ 3.14 µg/mL). The inhibition entry with A549 and with HL-60 was “inactive” each time.

On to `C/C=C/C=C/C(=O)N[C@H]1CCCNC(=O)[C@H](C)N(C)C(=O)[C@H](C(C)C)N(C)C1=O` [SCLEROTIOTIDE B], for which the MIC result in the test with Staphylococcus aureus and in the test on Escherichia coli was “inactive” throughout. For the same compound, the lowest concentration to inhibit growth with Candida albicans (MIC) was 3.8 µM (≈ 1.54 µg/mL). Further, the inhibition result with A549 and in the test on HL-60 was “inactive” in each case.

With `CC(C)[C@H]1C(=O)N(C)[C@@H](C)C(=O)NCCC[C@H](NC(=O)/C=C/C=C/C=O)C(=O)N1C` [SCLEROTIOTIDE F], the MIC result in the test on Staphylococcus aureus and in the test with Escherichia coli was “inactive” each time. Also, in the test on Candida albicans, inhibition of growth (MIC) required 30 µM (≈ 12.6 µg/mL). Moreover, the inhibition entry with A549 and in the test on HL-60 was “inactive” throughout.

For `CC(C)[C@H]1C(=O)N(C)[C@@H](C)C(=O)NCCC[C@H](NC(=O)/C=C/C=C/[C@@H](O)[C@@H](C)O)C(=O)N1C` [SCLEROTIOTIDE I], the MIC result in the test on Staphylococcus aureus and with Escherichia coli was “inactive” throughout. For the same compound, the lowest concentration to inhibit growth against Candida albicans (MIC) was 6.7 µM (≈ 3.13 µg/mL). The inhibition entry with A549 and in the test with HL-60 was “inactive” each time.
